Drawing on ChEMBL document CHEMBL4118021, “Studies of TAK1-centered polypharmacology with novel covalent TAK1 inhibitors” (Bioorg Med Chem, 2017), this text covers Activity and inhibition for three compounds.

The source made the active and inactive calls. The rule behind the calls is not given here.

Assay [1] concerns the target Histone H3.2 (Homo sapiens) (UniProt Q71DI3). The assay can be described thus: Binding affinity to HIST2H3A in human NCI-H23 cells at 1 uM by mass spectrometry based pull down assay. Format: cell-based.
For assay [2], the target named is Acidic leucine-rich nuclear phosphoprotein 32 family member B (Homo sapiens) (UniProt Q92688). The experiment in a line: Binding affinity to ANP32B in human NCI-H23 cells at 1 uM by mass spectrometry based pull down assay. Format: cell-based.
Chain of Acidic leucine-rich nuclear phosphoprotein 32 family member B (Homo sapiens) (Q92688 whole entry): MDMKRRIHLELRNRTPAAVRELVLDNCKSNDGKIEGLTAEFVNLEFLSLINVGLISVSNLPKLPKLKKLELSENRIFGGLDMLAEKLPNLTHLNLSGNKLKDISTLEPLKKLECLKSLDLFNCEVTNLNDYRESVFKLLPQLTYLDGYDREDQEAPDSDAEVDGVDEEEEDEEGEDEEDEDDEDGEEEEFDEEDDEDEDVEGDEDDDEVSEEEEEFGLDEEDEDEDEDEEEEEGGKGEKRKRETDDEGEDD
The target of assay [3] is Importin-5 (Homo sapiens) (UniProt O00410). The assay can be described thus: Binding affinity to IPO5 in human NCI-H23 cells at 1 uM by mass spectrometry based pull down assay. In kind it is cell-based.
Assay [4] deals with Serine/threonine-protein kinase WNK1 (Homo sapiens) (UniProt Q9H4A3). The experiment in a line: Binding affinity to WNK1 in human NCI-H23 cells at 1 uM by mass spectrometry based pull down assay. Format: cell-based.
Chain of Serine/threonine-protein kinase WNK1 (Homo sapiens) (Q9H4A3 whole entry, looked up): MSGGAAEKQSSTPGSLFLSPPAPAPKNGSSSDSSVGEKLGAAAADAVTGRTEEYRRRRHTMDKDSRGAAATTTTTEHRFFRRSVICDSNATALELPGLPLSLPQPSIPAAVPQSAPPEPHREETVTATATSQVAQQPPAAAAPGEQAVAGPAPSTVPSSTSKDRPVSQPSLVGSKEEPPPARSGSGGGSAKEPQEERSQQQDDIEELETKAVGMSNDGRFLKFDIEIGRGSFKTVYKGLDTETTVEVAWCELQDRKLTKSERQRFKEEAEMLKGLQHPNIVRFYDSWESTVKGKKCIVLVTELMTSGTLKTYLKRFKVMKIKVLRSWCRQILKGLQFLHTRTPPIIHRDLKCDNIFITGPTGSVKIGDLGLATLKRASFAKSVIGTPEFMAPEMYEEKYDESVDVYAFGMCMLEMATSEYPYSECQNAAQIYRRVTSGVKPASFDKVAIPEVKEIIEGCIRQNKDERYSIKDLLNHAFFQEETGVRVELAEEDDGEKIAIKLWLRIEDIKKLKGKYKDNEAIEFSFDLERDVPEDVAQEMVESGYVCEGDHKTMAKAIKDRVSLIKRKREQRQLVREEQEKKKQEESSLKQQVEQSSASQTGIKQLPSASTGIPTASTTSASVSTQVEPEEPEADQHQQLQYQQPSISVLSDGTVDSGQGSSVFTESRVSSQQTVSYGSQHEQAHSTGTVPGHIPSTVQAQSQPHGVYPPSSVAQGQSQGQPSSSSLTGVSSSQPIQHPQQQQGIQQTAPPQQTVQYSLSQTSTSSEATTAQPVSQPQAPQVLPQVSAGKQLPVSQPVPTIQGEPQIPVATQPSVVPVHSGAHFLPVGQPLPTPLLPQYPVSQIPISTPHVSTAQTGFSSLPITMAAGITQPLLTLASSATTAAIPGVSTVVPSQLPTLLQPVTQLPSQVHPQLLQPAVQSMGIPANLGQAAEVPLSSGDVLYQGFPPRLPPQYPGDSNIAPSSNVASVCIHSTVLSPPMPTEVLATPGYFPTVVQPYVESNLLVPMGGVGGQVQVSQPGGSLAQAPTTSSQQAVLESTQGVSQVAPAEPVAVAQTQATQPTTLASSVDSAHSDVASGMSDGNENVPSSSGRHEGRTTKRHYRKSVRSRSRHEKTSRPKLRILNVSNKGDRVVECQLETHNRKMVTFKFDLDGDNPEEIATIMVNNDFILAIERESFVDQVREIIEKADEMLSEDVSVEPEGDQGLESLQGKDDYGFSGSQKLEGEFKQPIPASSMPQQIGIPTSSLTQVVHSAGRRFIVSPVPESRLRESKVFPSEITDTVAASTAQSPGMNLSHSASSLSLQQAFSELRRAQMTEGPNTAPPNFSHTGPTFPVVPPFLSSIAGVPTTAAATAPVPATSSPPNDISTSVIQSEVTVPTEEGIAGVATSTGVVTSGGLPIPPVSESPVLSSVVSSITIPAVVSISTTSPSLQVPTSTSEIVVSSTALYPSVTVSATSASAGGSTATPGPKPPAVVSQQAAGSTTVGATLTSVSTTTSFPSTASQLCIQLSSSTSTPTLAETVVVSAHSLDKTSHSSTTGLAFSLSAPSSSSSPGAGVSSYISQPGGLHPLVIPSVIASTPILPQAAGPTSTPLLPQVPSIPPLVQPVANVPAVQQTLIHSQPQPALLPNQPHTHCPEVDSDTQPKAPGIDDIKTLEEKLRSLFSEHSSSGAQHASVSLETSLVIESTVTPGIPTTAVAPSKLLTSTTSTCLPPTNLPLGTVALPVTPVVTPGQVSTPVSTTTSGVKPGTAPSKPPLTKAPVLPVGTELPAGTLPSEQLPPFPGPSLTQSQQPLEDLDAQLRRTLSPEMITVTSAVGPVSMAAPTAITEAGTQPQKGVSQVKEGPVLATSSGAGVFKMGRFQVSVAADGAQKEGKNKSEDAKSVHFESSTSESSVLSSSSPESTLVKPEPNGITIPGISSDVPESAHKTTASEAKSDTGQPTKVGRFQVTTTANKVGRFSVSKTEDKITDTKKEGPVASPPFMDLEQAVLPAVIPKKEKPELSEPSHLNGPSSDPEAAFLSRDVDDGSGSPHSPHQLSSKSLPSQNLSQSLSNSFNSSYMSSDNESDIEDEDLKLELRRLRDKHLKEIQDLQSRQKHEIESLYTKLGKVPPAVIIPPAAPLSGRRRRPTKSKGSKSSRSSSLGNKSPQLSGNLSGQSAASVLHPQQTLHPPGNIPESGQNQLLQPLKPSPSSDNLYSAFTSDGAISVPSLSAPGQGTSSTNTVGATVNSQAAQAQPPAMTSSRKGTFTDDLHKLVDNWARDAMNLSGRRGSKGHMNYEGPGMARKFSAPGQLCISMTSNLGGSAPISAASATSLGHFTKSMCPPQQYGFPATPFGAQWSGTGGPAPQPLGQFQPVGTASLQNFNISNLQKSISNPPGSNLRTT
Assay [5] concerns the target Acyl-coenzyme A thioesterase 9, mitochondrial (Homo sapiens) (UniProt Q9Y305). The experiment in a line: Binding affinity to ACOT9 in human NCI-H23 cells at 1 uM by mass spectrometry based pull down assay. In kind it is cell-based. The method, boiled down: (§1)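 NCI-H23 or NCI-H358 cells were grown and lysed. Lysates were incubated overnight at 4 °C with 1 μM biotinylated covalent probe or DMSO, then pulled down on streptavidin beads. Proteins were run on polyacrylamide gels and stained with Coomassie. Bands were excised, digested and identified by mass spectrometry.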

The target of assay [6] is Protein SET (Homo sapiens) (UniProt Q01105). The assay can be described thus: Binding affinity to SET in human NCI-H358 cells at 1 uM by mass spectrometry based pull down assay. Format: cell-based.
Assay [7] deals with T-complex protein 1 subunit epsilon (Homo sapiens) (UniProt P48643). The experiment in a line: Binding affinity to CCT5 in human NCI-H23 cells at 1 uM by mass spectrometry based pull down assay. In kind it is cell-based.
Chain of T-complex protein 1 subunit epsilon (Homo sapiens) (P48643 whole entry, one chain of several): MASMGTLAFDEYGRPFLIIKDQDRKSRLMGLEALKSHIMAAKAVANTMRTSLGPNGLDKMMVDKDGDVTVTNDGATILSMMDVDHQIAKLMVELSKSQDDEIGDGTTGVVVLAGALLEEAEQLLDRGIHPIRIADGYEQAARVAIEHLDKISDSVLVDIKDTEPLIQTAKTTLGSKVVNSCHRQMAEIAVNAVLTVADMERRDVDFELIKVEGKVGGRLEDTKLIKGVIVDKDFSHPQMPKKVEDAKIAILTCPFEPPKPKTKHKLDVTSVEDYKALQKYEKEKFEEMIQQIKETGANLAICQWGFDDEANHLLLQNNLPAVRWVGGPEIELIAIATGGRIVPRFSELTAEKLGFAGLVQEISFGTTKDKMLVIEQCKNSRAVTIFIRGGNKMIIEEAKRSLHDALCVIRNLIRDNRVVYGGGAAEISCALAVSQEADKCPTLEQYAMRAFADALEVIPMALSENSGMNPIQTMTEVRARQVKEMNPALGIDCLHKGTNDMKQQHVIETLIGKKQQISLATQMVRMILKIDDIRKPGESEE
Assay [8] concerns the target Alpha-2-HS-glycoprotein (Homo sapiens) (UniProt P02765). The experiment in a line: Binding affinity to AHSG in human NCI-H23 cells at 1 uM by mass spectrometry based pull down assay. Format: cell-based. The method, boiled down: as §1
Assay [9] addresses Heterogeneous nuclear ribonucleoprotein U (Homo sapiens) (UniProt Q00839). The experiment in a line: Binding affinity to HNRNPU in human NCI-H23 cells at 1 uM by mass spectrometry based pull down assay. Format: cell-based.
For assay [10], the target named is Spermidine synthase (Homo sapiens) (UniProt P19623). The experiment in a line: Binding affinity to SRM in human NCI-H23 cells at 1 uM by mass spectrometry based pull down assay. Format: cell-based.
Chain of Spermidine synthase (Homo sapiens) (P19623 whole entry): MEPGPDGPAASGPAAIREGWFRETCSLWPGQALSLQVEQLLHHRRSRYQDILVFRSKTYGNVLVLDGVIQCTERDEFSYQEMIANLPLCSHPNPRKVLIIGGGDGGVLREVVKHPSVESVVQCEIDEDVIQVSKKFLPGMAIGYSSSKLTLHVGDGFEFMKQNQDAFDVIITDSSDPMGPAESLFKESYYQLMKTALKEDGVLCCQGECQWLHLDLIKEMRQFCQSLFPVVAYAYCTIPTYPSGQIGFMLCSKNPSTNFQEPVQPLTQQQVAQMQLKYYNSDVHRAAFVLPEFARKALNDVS
The target of assay [11] is Mitogen-activated protein kinase 1 (Homo sapiens) (UniProt P28482). The assay can be described thus: Binding affinity to MAPK1 in human NCI-H358 cells at 1 uM by mass spectrometry based pull down assay. In kind it is cell-based.
In assay [12] the target is 80S Ribosome (Homo sapiens) (UniProt P08865+P42677+P62753+P15880+P23396+P61247+P62701+P22090+P46782+P62081+P62241+P46781+P46783+P62280+P25398+P62277+P62263+P62841+P62244+P62249+P08708+P62269+P39019+P60866+P63220+P62266+P62847+P62851+P62854+P62979+P62857+P62273+P62861+P39023+P36578+P46777+Q02878+P18124+P62424+P62917+P32969+P27635+P62906+P62913+P30050+P26373+P40429+P50914+P61313+P18621+Q07020+Q02543+P84098+P46778+P35268+P62829+P62750+P83731+P61254+P61353+P46776+P46779+P47914+P62888+P62899+P62910+P49207+P42766+P18077+Q9Y3U8+P83881+P61927+P61513+P63173+P62891+P62945+P05388+P05386). The experiment in a line: Binding affinity to RPL24 in human NCI-H23 cells at 1 uM by mass spectrometry based pull down assay. Format: cell-based.

Assay [13] addresses Small ribosomal subunit protein uS2 (Homo sapiens) (UniProt P08865). The experiment in a line: Binding affinity to RPSA in human NCI-H23 cells at 1 uM by mass spectrometry based pull down assay. Format: cell-based.
The target of assay [14] is T1, Mitogen-activated protein kinase kinase kinase 7 (Homo sapiens) (UniProt O43318).
T1 sequence (whole entry): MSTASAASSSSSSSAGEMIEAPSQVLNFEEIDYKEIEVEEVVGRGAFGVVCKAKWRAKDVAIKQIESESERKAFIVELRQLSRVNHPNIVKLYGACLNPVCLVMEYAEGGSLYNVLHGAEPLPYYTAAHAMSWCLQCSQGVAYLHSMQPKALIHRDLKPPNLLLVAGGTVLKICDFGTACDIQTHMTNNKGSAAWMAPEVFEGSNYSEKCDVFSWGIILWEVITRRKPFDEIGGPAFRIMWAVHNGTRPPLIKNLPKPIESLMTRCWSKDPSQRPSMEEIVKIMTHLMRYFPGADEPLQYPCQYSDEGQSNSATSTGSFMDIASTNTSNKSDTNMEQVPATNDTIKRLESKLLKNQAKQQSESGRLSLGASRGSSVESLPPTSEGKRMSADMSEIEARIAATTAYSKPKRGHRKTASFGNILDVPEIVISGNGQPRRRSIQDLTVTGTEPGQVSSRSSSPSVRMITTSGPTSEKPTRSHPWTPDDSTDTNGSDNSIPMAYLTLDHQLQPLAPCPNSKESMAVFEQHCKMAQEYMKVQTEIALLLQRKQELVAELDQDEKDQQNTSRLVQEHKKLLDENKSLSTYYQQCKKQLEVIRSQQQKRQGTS
The experiment in a line: Inhibition of biotin-labeled N-(2-(2-(2-(2-(4-(4-((4-((2-Acrylamidophenyl)amino)-5-chloropyrimidin-2-yl)amino)phenyl)piperazin-1-yl)ethoxy)ethoxy)ethoxy)ethyl)-5-((3aS,4S,6aR)-2-oxohexahydro-1H-thieno[3,4-d]imidazol-4-yl)pentanamide probe binding to TAK1 in human NCI-H358 cells at 10 uM after 6 hrs by immunoblot based competitive pull down assay. Format: cell-based. In short, it runs like this: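 H358 cells given 1 or 10 μM compound for 6 h, medium removed, cells rinsed twice with cold PBS and lysed in MPER buffer. Lysates incubated overnight at 4 °C with 1 μM biotinylated covalent probe, captured on streptavidin beads, and TAK1 recovery assessed by immunoblotting with anti-TAK1 antibody.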
(In general: A western blot detects proteins with antibodies after separation by electrophoresis.)

In assay [15] the target is BMP-2-inducible protein kinase (Homo sapiens) (UniProt Q9NSY1). The experiment in a line: Inhibition of human BIKE (34 to 329 residues) expressed in bacterial expression system assessed as enzyme activity at 1 uM by KINOMEScan assay relative to control. Also on record: scale not given: the % may be the effect or the level left. The method, boiled down:
(§2)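 In vitro ATP-site competition binding assay (KinomeScan) across a panel of 456 kinases. Compound was tested at 1 and 10 μM. The read-out is the binding inhibition score relative to control.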

Assay [16] addresses Cyclin-dependent kinase-like 2 (Homo sapiens) (UniProt Q92772). The assay can be described thus: Inhibition of human CDKL2 (1 to 327 residues) expressed in bacterial expression system assessed as enzyme activity at 10 uM by KINOMEScan assay relative to control. Also on record: scale not given: the % may be the effect or the level left. The method, boiled down:
as §2

In assay [17] the target is Serine/threonine-protein kinase RIO3 (Homo sapiens) (UniProt O14730). The experiment in a line: Inhibition of full length human RIOK3 (1 to 519 residues) expressed in bacterial expression system assessed as enzyme activity at 10 uM by KINOMEScan assay relative to control. Also on record: scale not given: the % may be the effect or the level left. In short, it runs like this:
as §2

Chain of Acyl-coenzyme A thioesterase 9, mitochondrial (Homo sapiens) (Q9Y305 whole entry): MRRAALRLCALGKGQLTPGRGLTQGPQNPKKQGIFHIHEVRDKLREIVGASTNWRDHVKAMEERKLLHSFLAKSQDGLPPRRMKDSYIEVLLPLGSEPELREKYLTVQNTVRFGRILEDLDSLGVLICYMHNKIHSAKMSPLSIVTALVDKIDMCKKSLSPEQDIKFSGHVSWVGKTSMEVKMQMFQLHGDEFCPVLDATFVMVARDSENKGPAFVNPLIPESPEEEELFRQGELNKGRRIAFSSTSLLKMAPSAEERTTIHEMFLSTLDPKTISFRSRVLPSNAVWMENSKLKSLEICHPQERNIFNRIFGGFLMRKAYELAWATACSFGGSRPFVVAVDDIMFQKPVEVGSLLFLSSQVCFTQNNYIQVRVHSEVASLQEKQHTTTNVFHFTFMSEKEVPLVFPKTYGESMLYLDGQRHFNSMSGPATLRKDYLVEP
Chain of Cyclin-dependent kinase-like 2 (Homo sapiens) (Q92772 whole entry, the tested form may be a part): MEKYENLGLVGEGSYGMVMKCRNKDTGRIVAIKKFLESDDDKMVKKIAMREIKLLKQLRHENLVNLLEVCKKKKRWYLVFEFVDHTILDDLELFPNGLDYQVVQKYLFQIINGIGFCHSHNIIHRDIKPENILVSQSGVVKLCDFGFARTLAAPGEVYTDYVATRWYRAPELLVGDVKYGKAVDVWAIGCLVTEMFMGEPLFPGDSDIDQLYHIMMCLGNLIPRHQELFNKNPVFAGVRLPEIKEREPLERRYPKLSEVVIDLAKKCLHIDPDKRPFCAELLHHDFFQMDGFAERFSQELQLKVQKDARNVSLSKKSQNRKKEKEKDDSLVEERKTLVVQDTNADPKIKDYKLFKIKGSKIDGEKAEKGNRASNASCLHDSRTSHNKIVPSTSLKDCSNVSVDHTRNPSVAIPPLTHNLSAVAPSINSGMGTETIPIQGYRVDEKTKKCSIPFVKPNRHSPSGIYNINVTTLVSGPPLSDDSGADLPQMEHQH
Chain of Serine/threonine-protein kinase RIO3 (Homo sapiens) (O14730 whole entry, the tested form may be a part): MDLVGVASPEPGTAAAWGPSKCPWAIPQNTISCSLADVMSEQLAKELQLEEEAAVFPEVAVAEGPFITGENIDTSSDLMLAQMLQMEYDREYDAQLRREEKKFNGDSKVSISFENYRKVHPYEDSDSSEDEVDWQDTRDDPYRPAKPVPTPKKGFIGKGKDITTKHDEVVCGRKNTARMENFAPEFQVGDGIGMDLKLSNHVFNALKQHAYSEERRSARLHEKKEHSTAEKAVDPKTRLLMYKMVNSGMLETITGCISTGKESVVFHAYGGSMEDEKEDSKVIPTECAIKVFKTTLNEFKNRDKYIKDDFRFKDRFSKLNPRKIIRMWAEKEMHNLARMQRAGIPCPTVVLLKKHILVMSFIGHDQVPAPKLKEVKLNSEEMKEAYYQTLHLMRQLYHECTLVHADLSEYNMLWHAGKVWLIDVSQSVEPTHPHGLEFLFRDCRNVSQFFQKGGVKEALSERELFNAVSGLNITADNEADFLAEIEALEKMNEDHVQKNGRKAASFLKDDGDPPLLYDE

For `C=CC(=O)Nc1ccccc1Nc1nc(Nc2ccc(N3CCN(CCOCCOCCOCCNC(=O)CCCC[C@@H]4SC[C@@H]5NC(=O)N[C@@H]54)CC3)cc2)ncc1Cl`, the result in [1], in assay [2], in assay [3], in assay [4], in assay [5] and in assay [6] was Active. The result in assay [7], in [8], in assay [9], in assay [10], in assay [11] and in assay [12] was Active. Moreover, in assay [13], the result was Active.

For the compound `C=CC(=O)Nc1ccccc1Oc1nc(Nc2cnn(CCOC)c2)ncc1Cl`, the inhibition result in assay [14] was “Active”.

In the case of `COc1cc(O)c2c(c1)/C=C/C[C@H](O)[C@H](O)C(=O)/C=C\C[C@H](C)OC2=O`, the Activity in assay [15] was 68%; in assay [16], 8.6%; in assay [17], 0%.
